This note sets out measurements from ChEMBL document CHEMBL1275242, “Antifungal susceptibility profile of human-pathogenic species of Lichtheimia” (2010).

What all share (assay type): functional
Test [1] is described as follows: Antifungal activity against Lichtheimia ramosa clinical isolate after 24 hrs by EUCAST method. Summed up:
(§1)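 EUCAST broth microdilution, with spore inoculum counted in a hematocytometer. Final drug concentrations were 16 to 0.03 or 8 to 0.015 mg/liter depending on agent. Plates were incubated at 35°C in humid air and read visually with a mirror at 24 and 48 h. Endpoint was complete visual growth inhibition, except for echinocandins, where it was MEC (altered hyphal morphology versus growth control). Aspergillus QC strains were included.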

Test [2] is described as follows: Antifungal activity against Lichtheimia ramosa clinical isolate after 48 hrs by EUCAST method. Summed up: as §1
Test [3] concerns Lichtheimia corymbifera. The experiment in a line: Antifungal activity against Lichtheimia corymbifera clinical isolate after 24 hrs by EUCAST method. Summed up: as §1
Test [4] concerns Lichtheimia corymbifera. Kind of test: Antifungal activity against Lichtheimia corymbifera clinical isolate after 48 hrs by EUCAST method. Summed up:
as §1

A short description of test [5]: Antifungal activity against Lichtheimia ornata clinical isolate after 24 hrs by EUCAST method. Summed up:
as §1

Test [6] in a line: Antifungal activity against Lichtheimia ornata clinical isolate after 48 hrs by EUCAST method. Summed up: as §1

Values after ≈ are worked out from the molar mass of the structure shown. Numbered stars: 1 amine (or outer) side, 2 acyl side, 3 side chain; on linkers, the order of the positions; unused ones are H or OH. Bridge positions count the residues as written; N and C are the ends. Square brackets hold non-standard residues; d marks the D form. Peptide text beside a SMILES is read from it. * marks the point of attachment. hTyr(3S-OH,4S-OH,3'-OSO3H) = N[C@H](C(=O)O)[C@H](O)[C@@H](O)c1ccc(O)c(OS(=O)(=O)O)c1; pTerphenylCO(4''-OnC5H11) = CCCCCOc1ccc(-c2ccc(-c3ccc(C(=O)*)cc3)cc2)cc1; Orn(4R-OH,5R-OH) = O=C([C@H](C[C@@H](O)[C@@H](O)N[*:3])N[*:1])[*:2]; hTyr(3S-OH,4S-OH) = N[C@H](C(=O)O)[C@H](O)[C@@H](O)c1ccc(O)cc1; Pro(3S-OH,4S-Me) = C[C@H]1CN[C@H](C(=O)O)[C@H]1O; X1 = CCCCCOc1ccc(-c2cc(-c3ccc(C(=O)*)cc3)no2)cc1; Gln(3R-OH) = NC(=O)C[C@@H](O)[C@H](N)C(=O)O; Hyp = O=C(O)[C@@H]1C[C@@H](O)CN1

Turning to `C[C@@H]1[C@H](O)[C@@H](C)/C=C/C=C/C=C/C=C/C=C/C=C/C=C/[C@H](O[C@@H]2O[C@H](C)[C@@H](O)[C@H](N)[C@@H]2O)C[C@@H]2O[C@](O)(C[C@@H](O)C[C@@H](O)[C@H](O)CC[C@@H](O)C[C@@H](O)CC(=O)O[C@H]1C)C[C@H](O)[C@H]2C(=O)O` [AMPHOTERICIN B], the MIC (usually the smallest concentration in the dilution series that meets the test's criterion for growth inhibition) in test [1] was determined as 0.08 µg/mL (≈ 0.0866 µM); in test [2], 0.14 µg/mL (≈ 0.152 µM); in test [3], 0.07 µg/mL (≈ 0.0758 µM); in test [4] it was 0.14 µg/mL (≈ 0.152 µM); in test [5], 0.12 µg/mL (≈ 0.13 µM); in test [6], 0.12 µg/mL (≈ 0.13 µM).

For the compound `CCCCCOc1ccc(-c2ccc(-c3ccc(C(=O)N[C@H]4C[C@@H](O)[C@@H](O)NC(=O)[C@@H]5[C@@H](O)[C@@H](C)CN5C(=O)[C@H]([C@@H](C)O)NC(=O)[C@H]([C@H](O)[C@@H](O)c5ccc(O)cc5)NC(=O)[C@@H]5C[C@@H](O)CN5C(=O)[C@H]([C@@H](C)O)NC4=O)cc3)cc2)cc1` [ANIDULAFUNGIN] ({pTerphenylCO(4''-OnC5H11)}-[Orn(4R-OH,5R-OH)]T[Hyp][hTyr(3S-OH,4S-OH)]T[Pro(3S-OH,4S-Me)]; lactam 1-C), the MIC in test [1] was 3.58 µg/mL (≈ 3.14 µM); in test [2], 5.15 µg/mL (≈ 4.52 µM); in test [3], 1.99 µg/mL (≈ 1.75 µM); in test [4] it was 10.8 µg/mL (≈ 9.48 µM); in test [5], 4 µg/mL (≈ 3.51 µM); in test [6], 32 µg/mL (≈ 28.1 µM).

Turning to `CC[C@H](C)C[C@H](C)CCCCCCCCC(=O)N[C@H]1C[C@@H](O)[C@@H](NCCN)NC(=O)[C@@H]2[C@@H](O)CCN2C(=O)[C@H]([C@H](O)CCN)NC(=O)[C@H]([C@H](O)[C@@H](O)c2ccc(O)cc2)NC(=O)[C@@H]2C[C@@H](O)CN2C(=O)[C@H]([C@@H](C)O)NC1=O` [CASPOFUNGIN], the MIC in test [1] came to 11 µg/mL (≈ 10.1 µM); in test [2], 21.4 µg/mL (≈ 19.6 µM); in test [3], 9.27 µg/mL (≈ 8.48 µM); in test [4] it was 10 µg/mL (≈ 9.16 µM); in test [5], 32 µg/mL (≈ 29.3 µM); in test [6], 32 µg/mL (≈ 29.3 µM).

For `CCC(C)n1ncn(-c2ccc(N3CCN(c4ccc(OCC5COC(Cn6cncn6)(c6ccc(Cl)cc6Cl)O5)cc4)CC3)cc2)c1=O` (centres undefined) [ITRACONAZOLE], the MIC came to 0.92 µg/mL (≈ 1.3 µM) in test [1]; 2.38 µg/mL (≈ 3.37 µM) in test [2]; 0.62 µg/mL (≈ 0.879 µM) in test [3]; 1.03 µg/mL (≈ 1.46 µM) in test [4]; 0.5 µg/mL (≈ 0.709 µM) in test [5]; 1 µg/mL (≈ 1.42 µM) in test [6].

As to `CCCCCOc1ccc(-c2cc(-c3ccc(C(=O)N[C@H]4C[C@@H](O)[C@@H](O)NC(=O)[C@@H]5[C@@H](O)[C@@H](C)CN5C(=O)[C@H]([C@H](O)CC(N)=O)NC(=O)[C@H]([C@H](O)[C@@H](O)c5ccc(O)c(OS(=O)(=O)O)c5)NC(=O)[C@@H]5C[C@@H](O)CN5C(=O)[C@H]([C@@H](C)O)NC4=O)cc3)no2)cc1` [MICAFUNGIN] (X1-[Orn(4R-OH,5R-OH)]T[Hyp][hTyr(3S-OH,4S-OH,3'-OSO3H)][Gln(3R-OH)][Pro(3S-OH,4S-Me)]; lactam 1-C), the MIC in test [1] amounted to 6.85 µg/mL (≈ 5.39 µM); in test [2] it was 21.4 µg/mL (≈ 16.8 µM); in test [3], 8.92 µg/mL (≈ 7.02 µM); in test [4], 12.6 µg/mL (≈ 9.95 µM); in test [5] it was 32 µg/mL (≈ 25.2 µM); in test [6], 32 µg/mL (≈ 25.2 µM).

Take `CC[C@@H]([C@H](C)O)n1ncn(-c2ccc(N3CCN(c4ccc(OC[C@@H]5CO[C@@](Cn6cncn6)(c6ccc(F)cc6F)C5)cc4)CC3)cc2)c1=O` [POSACONAZOLE]: the MIC in test [1] amounted to 0.32 µg/mL (≈ 0.457 µM); in test [2], 0.69 µg/mL (≈ 0.985 µM); in test [3], 0.37 µg/mL (≈ 0.528 µM); in test [4], 0.58 µg/mL (≈ 0.828 µM); in test [5], 0.25 µg/mL (≈ 0.357 µM); in test [6], 0.25 µg/mL (≈ 0.357 µM).

With `C[C@@H](c1nc(-c2ccc(C#N)cc2)cs1)[C@](O)(Cn1cncn1)c1ccc(F)cc1F` [RAVUCONAZOLE], the MIC in test [1] was determined as 1.44 µg/mL (≈ 3.29 µM); in test [2] it was 3.42 µg/mL (≈ 7.82 µM); in test [3], 1.34 µg/mL (≈ 3.06 µM); in test [4], 1.86 µg/mL (≈ 4.25 µM); in test [5], 1 µg/mL (≈ 2.29 µM); in test [6], 2 µg/mL (≈ 4.57 µM).

`CN(C/C=C/C#CC(C)(C)C)Cc1cccc2ccccc12` [TERBINAFINE]: the MIC in test [1] is 0.56 µg/mL (≈ 1.92 µM); in test [2] it was 1 µg/mL (≈ 3.43 µM); in test [3], 0.48 µg/mL (≈ 1.65 µM); in test [4], 0.75 µg/mL (≈ 2.57 µM); in test [5] it was 0.25 µg/mL (≈ 0.858 µM); in test [6] it was 0.5 µg/mL (≈ 1.72 µM).

As to `C[C@@H](c1ncncc1F)[C@](O)(Cn1cncn1)c1ccc(F)cc1F` [VORICONAZOLE], the MIC was found to be 12.6 µg/mL (≈ 36 µM) in test [1]; 15.1 µg/mL (≈ 43.1 µM) in test [2]; 11.1 µg/mL (≈ 31.8 µM) in test [3]; 11.5 µg/mL (≈ 33 µM) in test [4]; 16 µg/mL (≈ 45.8 µM) in test [5]; 16 µg/mL (≈ 45.8 µM) in test [6].
